Laboratory results published in the EternaBench riboswitch data.

Tested on: MS2 coat protein
Assay: apparent Kd, MS2 coat protein; higher = weaker binding; RNA-MaP array; FMN 200 µM where present
How it was run: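 Designs on Illumina sequencing-chip clusters, transcribed by stalled E. coli RNA polymerase, were exposed to SNAP-549-labelled MS2 coat protein in doubling steps from 0.7 or 1.5 nM up to 3 µM, without and then with constant ligand. The buffer held 100 mM Tris-HCl pH 7.5, 80 mM KCl, 4 mM MgCl2, BSA, DTT, yeast tRNA and Tween-20. Apparent Kd values are medians of filtered per-cluster binding-curve fits to green signal normalised to red-channel RNA signal and control-cluster median Fmax.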

[1] = designed as: OFF switch for flavin mononucleotide, no ligand
[2] = ligand present: flavin mononucleotide, designed as: OFF switch for flavin mononucleotide
[3] = designed as: ON switch for flavin mononucleotide, no ligand
[4] = ligand present: flavin mononucleotide, designed as: ON switch for flavin mononucleotide

Sequence: GCCUCACAUGAGGAUCACCCAUGUCAGGAUAUAGGAGACGGCAGAAAUCCUGCCAUCGCUAGAAGGGACUGGCA
- apparent Kd [1]: 0.0239 µM
- apparent Kd [2]: 0.105 µM

Sequence: GCCUCAUAGUAGAAGGGACUUAGACAGUUAAGCAUCUUGUACAAUUAACAUGAGGAUCACCCAUGUCAGGAUAUACUAAGAGGC
- apparent Kd [1]: 0.00802 µM
- apparent Kd [2]: 0.00949 µM

Sequence: GCCUUAUCCGUCAGGAUAUACAGCCGCUAGUUGUUGUAGAAGGGACAUGAGGAUCACCCAUGUACGUACCAUUG
- apparent Kd [1]: 0.0203 µM
- apparent Kd [2]: 0.0307 µM

Sequence: GCGACGAAAGUCGAACGAUGUAGCAGAAGGACAUGAGGAUCACCCAUGUCAGCUGUAACAGCCAUGUAGGAUAUGCUACAUCGC
- apparent Kd [1]: 0.00419 µM
- apparent Kd [2]: 0.00542 µM

Sequence: GCGAUGAUCGAGAAGGCCACUACAUGAGGAUCACCCAUGUCGUGGUGUAUUGGAGGAUAUCGAUCGGCGUCUUAUGAGGAUAUA
- apparent Kd [1]: 0.00517 µM
- apparent Kd [2]: 0.00565 µM

Sequence: GCGAUGUUAGGAUAUUGCAUGUAGUGGGUUCCCAGCUGCGUUAAGAAGGGACAUGAGGAUCACCCAUGUGAUGA
- apparent Kd [1]: 0.497 µM
- apparent Kd [2]: 0.384 µM

Sequence: GCGAUUGCGUAGAAGGUACAAUAUAAUACAUUGUAAGGAUAUACUUACAUGAGGAUCACCCAUGUUAAUGGAAUUUGCAAUCGC
- apparent Kd [3]: 0.0182 µM
- apparent Kd [4]: 0.0119 µM

Sequence: GCGAUUUUGUAAGGAUAUACACGAGUUUUAAGUGUAGAAGGUACUUACAUGAGGAUCACCCAUGUAUAAAUGUAUAAUAGUCGC
- apparent Kd [3]: 0.00911 µM
- apparent Kd [4]: 0.00751 µM

Sequence: GCGAUUUUGUAGAAGGUACGUUAUAAGACAAUGUAAGGAUAUACUGACAUGAGGAUCACCCAUGUAUAAUUAGUUUACAGUCGC
- apparent Kd [3]: 0.00774 µM
- apparent Kd [4]: 0.00591 µM

Sequence: GCGCAAAGAUUAUUAUGAAUAAACAUGAGGAUCACCCAUGUAUAGGAUAUCGACUCGAAUAGAGUCGAGAAGGAUACAUAGCGC
- apparent Kd [1]: 0.0225 µM
- apparent Kd [2]: 0.0971 µM

Sequence: GCGCAGUCAGGAUAUGCCGCUUGCGAUCACCGUUGGCAAAGGCAGAAGGGACAUGAGGAUCACCCAUGUGGCGC
- apparent Kd [1]: 0.0193 µM
- apparent Kd [2]: 0.0229 µM

Sequence: GCGCGGAACCUAGGAUAUCCGGCAUGGACAGGUGGUAAGUCUCCCACAUGAGGAUCACCCAUGUAGGAGAAGGAGGAUCACGGG
- apparent Kd [1]: 0.00651 µM
- apparent Kd [2]: 0.0067 µM

Sequence: GCGGAACAUGAGGAUCACCCAUGUAAAGGGUGUAAAGGAUAUUAUUGGGAGAAGGUAGGGUAAGAAGGUUGCUUGG
- apparent Kd [3]: 0.887 µM
- apparent Kd [4]: 1.28 µM

Sequence: GCGGCUAAUGCAGGAUAUCGGCGCGUGUAGCGCCGAGAAGGGCACAUGAGGAUCACCCAUGUGAUCAAUCAAUGUUAAUGCCGC
- apparent Kd [1]: 0.00868 µM
- apparent Kd [2]: 0.0456 µM

Sequence: GCGUAAAAUGUAGGAUAUGACACAGGAAACUGGUCAGAAGGACAUGAGGAUCACCCAUGUAAAAUGUUCAAGAAUAACUCAUGC
- apparent Kd [2]: 0.172 µM

Sequence: GCGUAAUAGGUGUAGCUAGUCAUUCAAGAAGGGUGGAGAACAUGAGGAUCACCCAUGUAGUUUAUACAGGAUAUUGAUAUACGC
- apparent Kd [3]: 0.552 µM
- apparent Kd [4]: 0.138 µM

Sequence: GCGUCAGAAUUAAUUGUGACAGACAGAAGGCAAUAGUUCAUGUCAGACAUGAGGAUCACCCAUGUUGAGGAUAUGUAUUGACAC
- apparent Kd [1]: 0.00562 µM
- apparent Kd [2]: 0.00565 µM

Sequence: GCGUCAGAAUUAAUUGUGACAUACAGAAGGCAAAAGUAAGGAUAAGACAUGAGGAUCACCCAUGUUGAGGAUAUGUAGAGAAUC
- apparent Kd [1]: 0.0107 µM
- apparent Kd [2]: 0.00864 µM

Sequence: GCGUCAGAAUUAAUUGUGACAUACAGAAGGCAAAAGUUAGGAUUAGACAUGAGGAUCACCCAUGUUGAGGAUAUGUAGAGAAUC
- apparent Kd [1]: 0.00969 µM
- apparent Kd [2]: 0.00852 µM

Sequence: GCGUCAGGAGGAUAUACAUGAGGAUCACCCAUGUAACACGGGAUCGUCGUUUAGUAGAGUAGAAGGCCUAUUGU
- apparent Kd [1]: 0.0641 µM
- apparent Kd [2]: 0.106 µM

Sequence: GCGUGUUGAGGAUAUACGAACAUGUCGCCAGAUGUCAUGGUACAUGAGGAUCACCCAUGUAGAAGGUGGUACGC
- apparent Kd [1]: 0.263 µM
- apparent Kd [2]: 0.336 µM

Sequence: GCGUUACAUGAGGAUCACCCAUGUGAGGAUAUGGUGCGGUAGUGUCCUGUCGCGUACUCCAGAAGGCACGGGUG
- apparent Kd [1]: 0.215 µM
- apparent Kd [2]: 0.0917 µM

Sequence: GCGUUACAUGAGGAUCACCCAUGUGAGGAUAUGGUUCGGUACUGUCCUGUCGCGUACUCCAGAAGGCACGGGUG
- apparent Kd [1]: 0.2 µM
- apparent Kd [2]: 0.115 µM

Sequence: GCGUUGAACGAGAAGGCCACUACAUGAGGAUCACCCAUGUCGUAGAGUAUUGGAGGAUAUCGAUAGGCGUCUCAUGAGGACAUA
- apparent Kd [1]: 0.0236 µM
- apparent Kd [2]: 0.0116 µM

Sequence: GCUAAGGGAGGAUAUACAUGAGGAUCACCCAUGUAGUCGCUGCGUUUCAUUAUCCAAGGUAGAAGGCCCAAAAU
- apparent Kd [1]: 0.0254 µM
- apparent Kd [2]: 0.036 µM

Sequence: GCUACGCCUGACAUGAGGAUCACCCAUGUUAGAUUGUUAUGUCAGGAUAUAGUCUAGAAACUAGACUAGAAGGGAUGUGUAGCU
- apparent Kd [3]: 0.872 µM
- apparent Kd [4]: 0.112 µM

Sequence: GCUAGUAUUGCAGGAUAUUGUAAUUUAUUAUUUCAAGAAGGGCAUUACAUGAGGAUCACCCAUGUCAUCCUAUGGUAUACUAGC
- apparent Kd [1]: 0.0106 µM
- apparent Kd [2]: 0.0228 µM

Sequence: GCUAGUCAUGUCAGGAUAUGCAGAUCCUUGGAUCUGCAGAAGGGACAUGAGGAUCACCCAUGUGCCUAGCUAGC
- apparent Kd [1]: 0.041 µM
- apparent Kd [2]: 0.317 µM
